In ChEMBL document CHEMBL1128519, “Semisynthetic chemical modification of the antifungal lipopeptide echinocandin B (ECB): structure-activity studies of the lipophilic and geometric parameters of polyarylated acyl analogs of ECB” (J Med Chem, 1995):
Values after ≈ are worked out from the molar mass of the structure shown. Numbered stars: 1 amine (or outer) side, 2 acyl side, 3 side chain; on linkers, the order of the positions; unused ones are H or OH. Bridge positions count the residues as written; N and C are the ends. Square brackets hold non-standard residues; d marks the D form. Peptide text beside a SMILES is read from it. * marks the point of attachment. Orn(4R-OH,5R-OH) = O=C([C@H](C[C@@H](O)[C@@H](O)N[*:3])N[*:1])[*:2]; hTyr(3S-OH,4S-OH) = N[C@H](C(=O)O)[C@H](O)[C@@H](O)c1ccc(O)cc1; Benzoyl(4-(4-OctO-Ph)) = CCCCCCCCOc1ccc(-c2ccc(C(=O)*)cc2)cc1; X3 = CC(C)(C)OCCOc1ccc(C#Cc2ccc(-c3ccc(C(=O)*)cc3)cc2)cc1; X1 = O=C(c1ccc(-c2ccc(-c3ccc(-c4ccccc4)cc3)cc2)cc1)*; X2 = CCCOc1ccc(C#Cc2ccc(-c3ccc(C(=O)*)cc3)cc2)cc1; Pro(3S-OH,4S-Me) = C[C@H]1CN[C@H](C(=O)O)[C@H]1O; Benzoyl(4-octyloxy) = CCCCCCCCOc1ccc(C(=O)*)cc1; X9 = CCCCCCCCCCOc1ccc2cc(C(=O)*)ccc2c1; Hyp = O=C(O)[C@@H]1C[C@@H](O)CN1

Legend:
[1] = test system: Candida albicans; assay: Antifungal activity against Candida albicans; format: functional
Summary of the method: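 Broth microdilution, C. albicans A26 (ATCC 62342) grown on Sabouraud dextrose agar at 35 °C; inoculum 1 × 10^5 conidia/mL in antibiotic 3 broth. Compounds dissolved at 1.0 mg/mL in methanol, 2-fold serial dilutions from 80 µg/mL, duplicate. Read after 48 h at 35 °C. MIC = lowest concentration completely inhibiting visible growth.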

[2] = molecular target: Beta-1,3-glucan synthase (Candida albicans) (UniProt O13428); assay: In vitro inhibition of glucan synthase obtained from Candida albicans at a concentration of 10 ug/mL.
Beta-1,3-glucan synthase (Candida albicans), sequence (O13428 as listed by the source): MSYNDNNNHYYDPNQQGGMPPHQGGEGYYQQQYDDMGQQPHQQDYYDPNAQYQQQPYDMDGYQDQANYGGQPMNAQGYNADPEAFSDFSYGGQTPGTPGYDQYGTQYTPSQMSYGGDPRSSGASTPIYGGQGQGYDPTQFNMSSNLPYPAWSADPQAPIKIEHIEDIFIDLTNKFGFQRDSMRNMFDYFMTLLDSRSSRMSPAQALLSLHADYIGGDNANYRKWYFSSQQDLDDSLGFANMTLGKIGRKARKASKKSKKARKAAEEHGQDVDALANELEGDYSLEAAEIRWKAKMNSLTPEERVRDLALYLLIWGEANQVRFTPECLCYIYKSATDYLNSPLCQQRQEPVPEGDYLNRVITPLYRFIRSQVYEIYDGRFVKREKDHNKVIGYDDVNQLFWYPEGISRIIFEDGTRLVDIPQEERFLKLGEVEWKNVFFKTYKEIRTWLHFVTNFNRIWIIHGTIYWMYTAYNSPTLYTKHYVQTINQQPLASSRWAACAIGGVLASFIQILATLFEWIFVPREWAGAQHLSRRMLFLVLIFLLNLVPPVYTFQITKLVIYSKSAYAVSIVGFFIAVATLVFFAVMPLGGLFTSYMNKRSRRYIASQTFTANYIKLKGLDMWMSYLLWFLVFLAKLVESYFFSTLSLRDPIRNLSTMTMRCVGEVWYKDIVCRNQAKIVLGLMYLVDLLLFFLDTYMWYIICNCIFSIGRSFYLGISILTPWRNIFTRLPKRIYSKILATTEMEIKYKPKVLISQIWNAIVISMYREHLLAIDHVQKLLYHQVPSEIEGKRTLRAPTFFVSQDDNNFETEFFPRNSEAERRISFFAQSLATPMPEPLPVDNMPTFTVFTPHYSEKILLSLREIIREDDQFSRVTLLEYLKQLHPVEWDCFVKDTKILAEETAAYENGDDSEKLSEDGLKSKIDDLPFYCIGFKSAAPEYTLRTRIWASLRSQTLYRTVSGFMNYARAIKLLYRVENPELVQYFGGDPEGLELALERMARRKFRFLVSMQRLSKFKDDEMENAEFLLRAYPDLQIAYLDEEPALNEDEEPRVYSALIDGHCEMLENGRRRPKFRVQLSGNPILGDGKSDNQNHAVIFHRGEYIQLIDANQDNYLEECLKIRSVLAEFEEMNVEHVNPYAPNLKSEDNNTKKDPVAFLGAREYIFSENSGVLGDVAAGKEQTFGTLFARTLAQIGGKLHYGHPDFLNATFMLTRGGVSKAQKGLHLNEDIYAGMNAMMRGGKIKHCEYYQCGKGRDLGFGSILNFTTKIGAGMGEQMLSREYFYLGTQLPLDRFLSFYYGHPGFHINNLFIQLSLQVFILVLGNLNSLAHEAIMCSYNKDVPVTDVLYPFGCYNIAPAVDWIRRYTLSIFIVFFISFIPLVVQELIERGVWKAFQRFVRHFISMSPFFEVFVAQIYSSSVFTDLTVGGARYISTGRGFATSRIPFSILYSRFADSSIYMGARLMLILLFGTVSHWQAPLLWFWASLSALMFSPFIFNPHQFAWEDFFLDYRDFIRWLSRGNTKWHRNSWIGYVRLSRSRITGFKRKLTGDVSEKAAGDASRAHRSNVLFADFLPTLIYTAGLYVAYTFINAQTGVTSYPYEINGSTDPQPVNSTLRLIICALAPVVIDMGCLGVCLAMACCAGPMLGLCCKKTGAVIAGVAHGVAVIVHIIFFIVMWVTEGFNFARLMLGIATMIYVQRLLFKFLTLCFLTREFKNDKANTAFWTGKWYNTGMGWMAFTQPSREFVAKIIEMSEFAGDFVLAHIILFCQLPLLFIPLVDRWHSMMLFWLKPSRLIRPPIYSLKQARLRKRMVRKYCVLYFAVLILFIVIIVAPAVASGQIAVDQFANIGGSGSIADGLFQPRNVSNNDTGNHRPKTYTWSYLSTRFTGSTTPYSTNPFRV
Summary of the method: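 Purified, solubilized β-(1,3)-D-glucan synthase prepared from C. albicans. Percent inhibition measured at 10 µg/mL compound, single determination.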

[3] = test system: Candida albicans; assay: In vivo antifungal activity administered intraperitoneally against Candida albicans infections in mice.; format: functional; conditions: ip
Summary of the method: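 Male ICR mice (18-20 g), X-irradiated with 400 r 24 h before iv tail-vein infection with 2 × 10^6 C. albicans A26 cells in saline. Compounds suspended in β-cyclodextrin, given parenterally at 0, 4, 24 and 48 h post-infection. 10 mice per dose, top dose 10 mg/kg with 2-fold dilutions down to 0.039 mg/kg. 7-day survival; ED50 by Reed-Muench.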

[4] = test system: Candida albicans; assay: In vivo antifungal activity administered orally against Candida albicans infections in mice.; format: functional; conditions: po
Summary of the method: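 X-irradiated (400 r, 24 h prior) male ICR mice infected iv with 2 × 10^6 C. albicans A26 cells. Oral gavage in cremophor (5%)/linoleic acid (8%)/water vehicle, b.i.d. × 4 starting immediately post-infection. 10 mice per dose level. Study ends at day 7; ED50 = dose giving 50% survival, by Reed-Muench.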

Compound | MIC [1] | inhibition [2] | ED50 [3] | ED50 [4]
C[C@@H](O)[C@@H]1NC(=O)[C@H]([C@H](O)[C@@H](O)c2ccc(O)cc2)NC(=O)[C@@H]2C[C@@H](O)CN2C(=O)[C@H]([C@@H](C)O)NC(=O)[C@@H](NC(=O)c2ccc(-c3ccc(C#Cc4ccc(OCCOC(C)(C)C)cc4)cc3)cc2)C[C@@H](O)[C@@H](O)NC(=O)[C@@H]2[C@@H](O)[C@@H](C)CN2C1=O (X3-[Orn(4R-OH,5R-OH)]T[Hyp][hTyr(3S-OH,4S-OH)]T[Pro(3S-OH,4S-Me)]; lactam 1-C) | 0.02 µg/mL (≈ 16.7 nM) | 82.4% | 0.2 mg/kg | 7.6 mg/kg
C[C@@H](O)[C@@H]1NC(=O)[C@H]([C@H](O)[C@@H](O)c2ccc(O)cc2)NC(=O)[C@@H]2C[C@@H](O)CN2C(=O)[C@H]([C@@H](C)O)NC(=O)[C@@H](NC(=O)c2ccc(-c3ccc(-c4ccc(-c5ccccc5)cc4)cc3)cc2)C[C@@H](O)[C@@H](O)NC(=O)[C@@H]2[C@@H](O)[C@@H](C)CN2C1=O (X1-[Orn(4R-OH,5R-OH)]T[Hyp][hTyr(3S-OH,4S-OH)]T[Pro(3S-OH,4S-Me)]; lactam 1-C) | < 0.01 µg/mL | 74.7% | 0.4 mg/kg | 39.7 mg/kg
CCCCCCCCOc1ccc(C(=O)N[C@H]2C[C@@H](O)[C@@H](O)NC(=O)[C@@H]3[C@@H](O)[C@@H](C)CN3C(=O)[C@H]([C@@H](C)O)NC(=O)[C@H]([C@H](O)[C@@H](O)c3ccc(O)cc3)NC(=O)[C@@H]3C[C@@H](O)CN3C(=O)[C@H]([C@@H](C)O)NC2=O)cc1 [CILOFUNGIN] ({Benzoyl(4-octyloxy)}-[Orn(4R-OH,5R-OH)]T[Hyp][hTyr(3S-OH,4S-OH)]T[Pro(3S-OH,4S-Me)]; lactam 1-C) | 0.312 µg/mL (≈ 303 nM) | 76% | 7.6 mg/kg | > 400 mg/kg
CCCCCCCCCCOc1ccc2cc(C(=O)N[C@H]3C[C@@H](O)[C@@H](O)NC(=O)[C@@H]4[C@@H](O)[C@@H](C)CN4C(=O)[C@H]([C@@H](C)O)NC(=O)[C@H]([C@H](O)[C@@H](O)c4ccc(O)cc4)NC(=O)[C@@H]4C[C@@H](O)CN4C(=O)[C@H]([C@@H](C)O)NC3=O)ccc2c1 (X9-[Orn(4R-OH,5R-OH)]T[Hyp][hTyr(3S-OH,4S-OH)]T[Pro(3S-OH,4S-Me)]; lactam 1-C) | 0.005 µg/mL (≈ 4.51 nM) | 82.2% | 1.6 mg/kg | 46.1 mg/kg
CCCCCCCCOc1ccc(-c2ccc(C(=O)N[C@H]3C[C@@H](O)[C@@H](O)NC(=O)[C@@H]4[C@@H](O)[C@@H](C)CN4C(=O)[C@H]([C@@H](C)O)NC(=O)[C@H]([C@H](O)[C@@H](O)c4ccc(O)cc4)NC(=O)[C@@H]4C[C@@H](O)CN4C(=O)[C@H]([C@@H](C)O)NC3=O)cc2)cc1 ({Benzoyl(4-(4-OctO-Ph))}-[Orn(4R-OH,5R-OH)]T[Hyp][hTyr(3S-OH,4S-OH)]T[Pro(3S-OH,4S-Me)]; lactam 1-C) | 0.0025 µg/mL (≈ 2.26 nM) | 81.5% | 0.5 mg/kg | 27.3 mg/kg
CCCOc1ccc(C#Cc2ccc(-c3ccc(C(=O)N[C@H]4C[C@@H](O)[C@@H](O)NC(=O)[C@@H]5[C@@H](O)[C@@H](C)CN5C(=O)[C@H]([C@@H](C)O)NC(=O)[C@H]([C@H](O)[C@@H](O)c5ccc(O)cc5)NC(=O)[C@@H]5C[C@@H](O)CN5C(=O)[C@H]([C@@H](C)O)NC4=O)cc3)cc2)cc1 (X2-[Orn(4R-OH,5R-OH)]T[Hyp][hTyr(3S-OH,4S-OH)]T[Pro(3S-OH,4S-Me)]; lactam 1-C) | < 0.01 µg/mL | 83.5% | 0.4 mg/kg | 7 mg/kg
